From ChEMBL document CHEMBL4130370, “Discovery of 5,6-diaryl-1,2,4-triazines hybrids as potential apoptosis inducers” (Eur J Med Chem, 2017)

Tests used:
Type in all cases: functional, cell-based
[1] = tested on: SK-N-SH; test: Antiproliferative activity against human SK-N-SH cells after 48 hrs by MTT assay
[2] = tested on: MGC-803; test: Antiproliferative activity against human MGC803 cells after 48 hrs by MTT assay; conditions: MGC-803, 48 h
Procedure, shortened: (§1)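 Cells exposed to compounds for 48 h, then read by MTT. IC50 is the concentration giving 50% inhibition of tumour cell proliferation, taken from dose-response curves. Values are means±SD of three independent experiments. 5-FU was the reference drug.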

[3] = tested on: PC-3; test: Antiproliferative activity against human PC3 cells after 48 hrs by MTT assay; conditions: PC-3, 48 h; procedure, shortened: as §1
[4] = tested on: ECa-109 cell line; test: Antiproliferative activity against human EC109 cells after 48 hrs by MTT assay; conditions: ECa-109, 48 h; procedure, shortened: as §1

For `O=C(/C=C/c1ccc(OCCCn2cc(CSC3=NCCS3)nn2)cc1)c1ccc(Br)cc1`, which IC50 [1] is on record?
Its IC50 is 8.16 µM.

Which IC50 [2] does the source give for `O=c1[nH]cc(F)c(=O)[nH]1` [FLUOROURACIL] here?
The IC50 was 9.79 µM.

And the IC50 [3]?
The IC50 was 12.9 µM.

What about the IC50 [4] of the same compound?
Its IC50 is 56.2 µM.

For `COc1ccc(Cn2cc(CSc3nnc(-c4ccccc4)c(-c4ccccc4)n3)nn2)cc1`, which IC50 [2] is on record?
Its IC50 is 22.7 µM.

And the IC50 [3]?
Its IC50 is 27.5 µM.

And the IC50 [4]?
Its IC50 is 28.4 µM.

With `CC(=O)CSc1nnc(-c2ccccc2)c(-c2ccccc2)n1` as the compound, how does the IC50 [2] read?
The IC50 was greater than 100 µM.

What about the IC50 [3] of the same compound?
Its IC50 is greater than 100 µM.

And the IC50 [4]?
Its IC50 is greater than 100 µM.

For `c1ccc(Cn2cc(CSc3nnc(-c4ccccc4)c(-c4ccccc4)n3)nn2)cc1`, which IC50 [2] is on record?
Its IC50 is 11.3 µM.

What about the IC50 [3] of the same compound?
The IC50 was 15.6 µM.

What about the IC50 [4] of the same compound?
Its IC50 is 11.1 µM.

Which IC50 [2] does the source give for `COc1ccc(-c2coc3cc(OCCCn4cc(CSc5nnc(-c6ccccc6)c(-c6ccccc6)n5)nn4)ccc3c2=O)cc1` here?
Its IC50 is greater than 100 µM.

And the IC50 [3]?
The IC50 was 10.2 µM.

What about the IC50 [4] of the same compound?
Its IC50 is greater than 100 µM.

With `Cc1ccc(Cn2cc(CSc3nnc(-c4ccccc4)c(-c4ccccc4)n3)nn2)cc1` as the compound, how does the IC50 [2] read?
Its IC50 is 34.8 µM.

And the IC50 [3]?
The IC50 was 22.6 µM.

And the IC50 [4]?
Its IC50 is 12.4 µM.

`O=C(O)CCSc1nnc(-c2ccccc2)c(-c2ccccc2)n1` was tested. Which IC50 [2] did it give?
Its IC50 is greater than 100 µM.

What about the IC50 [3] of the same compound?
Its IC50 is greater than 100 µM.

What about the IC50 [4] of the same compound?
The IC50 was greater than 100 µM.
